# Results published in ChEMBL document CHEMBL1141221, “Diketo acid pharmacophore. 2. Discovery of structurally diverse inhibitors of HIV-1 integrase” (J Med Chem, 2005).
# Assays:
# CEM-SS = assay: Cytotoxicity against human T cell line CEM-SS; assay type: functional
# Summary of the method: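 Uninfected CEM-SS cells were exposed to serial compound dilutions on the same plate as the antiviral test, at 37 °C with 5% CO2 for 6 days. Viability was measured by XTT (0.2 mg/mL, 4 h) absorbance at 450 nm.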
# [1] = target: T1, Human immunodeficiency virus type 1 integrase (Human immunodeficiency virus 1, UniProt Q7ZJM1); assay: Inhibition of strand transfer catalytic activity HIV1 integrase
# Summary of the method: (§1)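 Wild-type HIV-1 IN (200 nM final) preincubated with inhibitor for 30 min at 30 °C. Buffer: 25 mM MOPS pH 7.2, 7.5 mM MnCl2, 50 mM NaCl, 10% DMSO, BSA and reducing agents. Reactions were quenched with formamide dye. IC50 was taken from log concentration versus percent inhibition.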
# [2] = target: T1, Human immunodeficiency virus type 1 integrase; assay: Inhibition of 3'-processing catalytic activity HIV1 integrase; summary of the method: as §1
# [3] = tested on: Human immunodeficiency virus 1; assay: Antiviral activity in human T cell line CEM-SS infected with HIV1; assay type: functional, organism-based
# Summary of the method: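 CEM-SS cells at 5×10^3/well were infected with HIV-1 RF (MOI 0.3), and serial compound dilutions were added immediately. Cells were kept at 37 °C with 5% CO2 for 6 days. Viability was read by XTT (0.2 mg/mL, 4 h) absorbance at 450 nm.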
# T1 sequence (Q7ZJM1 whole entry): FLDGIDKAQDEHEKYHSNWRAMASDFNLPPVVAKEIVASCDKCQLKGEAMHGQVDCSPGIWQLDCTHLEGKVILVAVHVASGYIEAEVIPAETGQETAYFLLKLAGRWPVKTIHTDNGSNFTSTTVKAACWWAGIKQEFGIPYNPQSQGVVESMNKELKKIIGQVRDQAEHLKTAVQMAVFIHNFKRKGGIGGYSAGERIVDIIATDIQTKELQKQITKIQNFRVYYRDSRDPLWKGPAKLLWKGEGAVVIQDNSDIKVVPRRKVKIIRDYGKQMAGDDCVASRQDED
"EC50 ([3]; Human immunodeficiency virus 1, T-cell, read-out: EC50) [µM]",Compound,CC50 (CEM-SS),IC50 [1] [µM],IC50 [2] [µM],EC50 ([3]; t cell line)
,O=C(/N=N/c1c(O)[nH]c2ccc(F)cc12)/C(=C/C=C/c1ccccc1)NC(=O)c1ccccc1,Toxic,38,60,
,COc1ccc(N(CC(=O)N/N=C/c2c(O)ccc3ccccc23)S(C)(=O)=O)cc1Cl,,59,95,
,Cc1[nH]n(-c2ccccc2)c(=O)c1C(c1ccc(O)c(O)c1)c1c(C)n(C)n(-c2ccccc2)c1=O (configuration not stated),Toxic,31,89,
,Cc1ccc(S(=O)(=O)Nc2ccccc2/N=C/c2sc3ccccc3c2O)cc1,,68,88,
,O=C(O)C(Cc1c[nH]c2ccccc12)NS(=O)(=O)c1ccccc1[N+](=O)[O-] (configuration not stated),,56,88,
,COc1ccc2oc(=O)c(-c3csc(N/N=C/c4ccccc4O)n3)cc2c1,,10,30,Not Active
,O=C(/C=C/c1ccco1)NC(=S)Nc1ccccc1O,Toxic,28,57,
,O=C(c1ccccc1)c1cc(Br)ccc1NC(=O)c1nc[nH]c1C(=O)O,,17,16,
,O=C(Nc1ccc(O)c(-c2nc3ccccc3o2)c1)c1cccc2ccccc12,,6,14,
,Oc1ccccc1/C=N/CC(O)C/N=C/c1ccccc1O,,61,97,
,CC(=O)c1cc(C(=O)CC(=O)Nc2ccc([N+](=O)[O-])cc2)sc1Nc1ccccc1,,28,80,
,CCOC(=O)c1c(-c2ccccc2)csc1NC(NC(=O)c1ccco1)C(=O)c1ccc(C)cc1 (configuration not stated),,79,> 100,
,O=C(/C=C/c1ccc(Cl)cc1)Nc1ccc(NC(=O)c2ccco2)cc1,,91,90,
,Cc1ccc(C(=O)N/C(=C/c2ccc(-c3ccc(Cl)cc3Cl)o2)C(=O)NCCCO)cc1,,85,> 1000,
,O=C(CC1Sc2ccccc2NC1=O)Nc1cccc(C(=O)O)c1 (configuration not stated),,71,79,
,COc1cc(/C=N/NC2=NC(=O)C(CC(=O)Nc3ccc(Cl)c(Cl)c3)S2)ccc1O (configuration not stated),Toxic,38,89,
,O=C(CSc1nc2ccccc2n1Cc1ccccc1)N/N=C/c1cc(Br)ccc1O,Toxic,51,60,
,CCSc1nnc(N2C(=O)c3ccc(C(=O)c4ccc(C(=O)O)cc4)cc3C2=O)s1,,65,98,

"EC50 ([3]; Human immunodeficiency virus 1, T-cell, read-out: EC50) [µM]",Compound,CC50 (CEM-SS),IC50 [1] [µM],IC50 [2] [µM],EC50 ([3]; t cell line)
,COc1ccc(C(=O)Nc2ccc(O)c(-c3nc4ccccc4o3)c2)cc1[N+](=O)[O-],,7,6,
,O=C(CSc1nc(O)cc(CSc2ccc(Cl)cc2)n1)Nc1ccc(Cl)cc1Cl,Toxic,,,
,CC(=O)c1cc(C(=O)CC(=O)Nc2cccc([N+](=O)[O-])c2)sc1Nc1ccccc1,,29,97,
,CCOC(=O)CCc1cc(C(=O)OCC)c(CCC(=O)OCC)cc1C(=O)OCC,,94,> 100,
104,O=C(Cc1ccccc1)Nc1cc(C(=O)O)c(NC(=O)Cc2ccccc2)cc1C(=O)O,> 400 µM,7,9,
,O=C(/C=C/c1ccc(-c2ccccc2[N+](=O)[O-])o1)Nc1ccc(O)c(-c2nc3ccccc3o2)c1,,63,23,
,O=C(O)c1cc(NC(=O)c2cccc3ccccc23)c(C(=O)O)cc1NC(=O)c1cccc2ccccc12,,21,28,
,CC(C)Cn1c(=O)c(C(=O)Nc2ccccc2S(N)(=O)=O)c(O)c2ccccc21,,16,40,Not Active
,Cc1ccc(C(=O)C2=C(O)C(=O)N(CCCc3c[nH]cn3)C2c2ccc(Cl)cc2)cc1 (configuration not stated),,67,93,
,CC(=O)c1cc(C(=O)CC(=O)Nc2ccccc2)sc1Nc1ccccc1,,> 100,> 100,
,O=C(/C=C(\O)c1ccc(Cl)cc1)C(=O)/N=N/c1c(O)[nH]c2ccc(Br)cc12,Toxic,28,42,
,COC(=O)c1ccc(C(=O)OC)c(NC(=O)c2ccc(C)c([N+](=O)[O-])c2)c1,,> 100,92,
,O=C(Nc1ccc(O)c(-c2nc3cc(Cl)ccc3o2)c1)c1cccnc1,,10,61,Not Active
,O=C(CSc1nc(CSc2ccc(Cl)cc2)cc(=O)[nH]1)Nc1ccc(Cl)cc1Cl,,24,34,
,O=C(N/N=C/c1ccc(/C=N/NC(=O)c2cc(O)cc(O)c2)cc1)c1cc(O)cc(O)c1,,56,76,
,COc1ccc(CCNC(=O)CC(=O)N/N=C/c2ccco2)cc1OC,Toxic,90,> 100,
,O=C(N/N=C/c1cc(Br)ccc1O)/C(=C/C=C/c1ccccc1)NC(=O)c1ccccc1,Toxic,23,90,
